Test results taken from the M2OR odorant receptor database.

How the values were obtained:
Details in all cases: stereoisomer not certain
OR10G2 (Homo sapiens) = molecular target: T1, OR10G2 (Homo sapiens) (UniProt Q8NGC3)
T1 sequence (whole entry): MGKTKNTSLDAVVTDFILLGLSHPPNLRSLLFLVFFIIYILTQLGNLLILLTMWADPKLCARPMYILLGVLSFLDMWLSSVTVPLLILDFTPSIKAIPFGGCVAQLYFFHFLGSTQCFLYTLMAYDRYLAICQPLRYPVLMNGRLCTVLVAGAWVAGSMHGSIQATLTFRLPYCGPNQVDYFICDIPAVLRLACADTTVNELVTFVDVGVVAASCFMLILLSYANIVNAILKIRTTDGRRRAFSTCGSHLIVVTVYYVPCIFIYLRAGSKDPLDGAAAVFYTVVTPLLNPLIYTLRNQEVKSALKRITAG
In short: (§1)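 Transient luciferase assays in mammalian cell lines were common, though methods varied by source. The values come from published papers and their supplementary material, with extra details from the original authors when needed. Responsive refers to a measured signal the original authors judged statistically different from baseline, and non-responsive (inactive) to the remainder.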

OR10G3 (Homo sapiens) = molecular target: T2, OR10G3 (Homo sapiens) (UniProt Q8NGC4)
T2 sequence (whole entry): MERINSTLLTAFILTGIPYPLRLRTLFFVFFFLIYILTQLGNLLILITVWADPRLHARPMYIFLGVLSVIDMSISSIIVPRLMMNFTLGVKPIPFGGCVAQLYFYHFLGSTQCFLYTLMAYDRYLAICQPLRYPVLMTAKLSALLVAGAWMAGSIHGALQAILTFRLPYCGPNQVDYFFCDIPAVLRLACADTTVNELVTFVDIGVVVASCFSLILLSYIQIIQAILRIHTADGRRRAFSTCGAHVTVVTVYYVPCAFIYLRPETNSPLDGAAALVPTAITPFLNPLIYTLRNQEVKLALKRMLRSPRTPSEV
In short: as §1

OR10G4 (Homo sapiens) = molecular target: T3, OR10G4 (Homo sapiens) (UniProt Q8NGN3)
T3 sequence (whole entry): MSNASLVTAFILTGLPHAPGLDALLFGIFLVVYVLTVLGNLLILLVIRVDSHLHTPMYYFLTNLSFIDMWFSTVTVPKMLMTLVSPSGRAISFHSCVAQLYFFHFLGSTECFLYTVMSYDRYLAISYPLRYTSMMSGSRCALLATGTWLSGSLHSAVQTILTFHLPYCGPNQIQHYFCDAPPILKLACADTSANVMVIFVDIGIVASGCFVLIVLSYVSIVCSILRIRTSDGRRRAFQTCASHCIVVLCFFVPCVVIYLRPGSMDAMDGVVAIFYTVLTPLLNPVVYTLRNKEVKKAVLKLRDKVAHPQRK
In short: as §1

OR10G6 (Homo sapiens) = molecular target: T4, OR10G6 (Homo sapiens) (UniProt Q8NH81)
T4 sequence (whole entry): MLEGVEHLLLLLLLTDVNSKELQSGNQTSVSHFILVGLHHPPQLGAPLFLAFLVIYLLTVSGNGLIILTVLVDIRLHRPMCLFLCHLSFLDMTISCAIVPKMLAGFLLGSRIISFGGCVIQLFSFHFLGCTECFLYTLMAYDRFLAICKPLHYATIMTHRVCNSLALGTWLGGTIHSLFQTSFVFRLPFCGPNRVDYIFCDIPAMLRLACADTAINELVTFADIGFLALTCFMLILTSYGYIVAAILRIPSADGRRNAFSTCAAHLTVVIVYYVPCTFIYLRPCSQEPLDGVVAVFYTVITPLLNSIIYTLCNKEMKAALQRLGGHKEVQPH
In short: as §1

OR10G7 (Homo sapiens) = molecular target: T5, OR10G7 (Homo sapiens) (UniProt Q8NGN6)
T5 sequence (whole entry): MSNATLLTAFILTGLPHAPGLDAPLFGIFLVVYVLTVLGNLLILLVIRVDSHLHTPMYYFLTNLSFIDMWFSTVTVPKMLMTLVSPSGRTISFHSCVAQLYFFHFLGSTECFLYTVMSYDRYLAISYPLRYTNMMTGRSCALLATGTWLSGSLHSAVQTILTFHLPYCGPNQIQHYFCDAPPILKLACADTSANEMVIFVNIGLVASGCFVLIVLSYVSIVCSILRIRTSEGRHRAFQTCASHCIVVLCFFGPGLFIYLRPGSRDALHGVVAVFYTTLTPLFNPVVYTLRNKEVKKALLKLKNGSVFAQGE
In short: as §1

OR10G8 (Homo sapiens) = molecular target: T6, OR10G8 (Homo sapiens) (UniProt Q8NGN5)
T6 sequence (whole entry): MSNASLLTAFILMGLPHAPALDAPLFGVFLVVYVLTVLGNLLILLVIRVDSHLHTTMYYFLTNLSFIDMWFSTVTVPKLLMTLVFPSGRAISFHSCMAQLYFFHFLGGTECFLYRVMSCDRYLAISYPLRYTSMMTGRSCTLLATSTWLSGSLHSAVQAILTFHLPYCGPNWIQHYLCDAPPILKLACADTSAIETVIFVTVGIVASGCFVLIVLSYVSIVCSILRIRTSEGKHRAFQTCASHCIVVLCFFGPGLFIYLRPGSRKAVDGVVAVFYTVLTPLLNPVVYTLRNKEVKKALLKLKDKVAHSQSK
In short: as §1

OR10G9 (Homo sapiens) = molecular target: T7, OR10G9 (Homo sapiens) (UniProt Q8NGN4)
T7 sequence (whole entry): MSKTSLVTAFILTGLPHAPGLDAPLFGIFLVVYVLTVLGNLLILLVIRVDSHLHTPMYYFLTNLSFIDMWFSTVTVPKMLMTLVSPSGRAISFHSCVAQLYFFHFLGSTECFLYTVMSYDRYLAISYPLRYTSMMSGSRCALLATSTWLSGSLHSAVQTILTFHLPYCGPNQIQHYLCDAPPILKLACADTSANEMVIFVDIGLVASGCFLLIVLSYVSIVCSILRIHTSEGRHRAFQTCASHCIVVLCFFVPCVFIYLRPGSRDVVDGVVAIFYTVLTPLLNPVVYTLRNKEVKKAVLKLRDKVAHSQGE
In short: as §1

OR10H1 (Homo sapiens) = molecular target: T8, OR10H1 (Homo sapiens) (UniProt Q9Y4A9)
T8 sequence (whole entry): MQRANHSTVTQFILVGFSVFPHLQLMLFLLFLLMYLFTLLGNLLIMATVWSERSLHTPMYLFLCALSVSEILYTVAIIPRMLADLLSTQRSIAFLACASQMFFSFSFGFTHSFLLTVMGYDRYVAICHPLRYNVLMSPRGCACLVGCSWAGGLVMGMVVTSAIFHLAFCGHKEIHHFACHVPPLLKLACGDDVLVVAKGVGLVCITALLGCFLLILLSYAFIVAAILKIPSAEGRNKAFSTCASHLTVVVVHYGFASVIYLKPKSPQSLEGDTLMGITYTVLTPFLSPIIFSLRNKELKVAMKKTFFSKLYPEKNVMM
In short: as §1

OR10H2 (Homo sapiens) = molecular target: T9, OR10H2 (Homo sapiens) (UniProt O60403)
T9 sequence (whole entry): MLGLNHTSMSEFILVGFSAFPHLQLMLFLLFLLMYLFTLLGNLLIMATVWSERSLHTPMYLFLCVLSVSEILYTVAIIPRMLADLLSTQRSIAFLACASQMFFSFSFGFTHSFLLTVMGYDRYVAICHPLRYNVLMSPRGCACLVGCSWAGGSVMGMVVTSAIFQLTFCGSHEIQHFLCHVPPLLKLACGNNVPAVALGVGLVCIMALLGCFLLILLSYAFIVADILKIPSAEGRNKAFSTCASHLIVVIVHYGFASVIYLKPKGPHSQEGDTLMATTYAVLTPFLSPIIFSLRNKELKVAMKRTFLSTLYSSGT
In short: as §1

OR10H3 (Homo sapiens) = molecular target: T10, OR10H3 (Homo sapiens) (UniProt O60404)
T10 sequence (whole entry): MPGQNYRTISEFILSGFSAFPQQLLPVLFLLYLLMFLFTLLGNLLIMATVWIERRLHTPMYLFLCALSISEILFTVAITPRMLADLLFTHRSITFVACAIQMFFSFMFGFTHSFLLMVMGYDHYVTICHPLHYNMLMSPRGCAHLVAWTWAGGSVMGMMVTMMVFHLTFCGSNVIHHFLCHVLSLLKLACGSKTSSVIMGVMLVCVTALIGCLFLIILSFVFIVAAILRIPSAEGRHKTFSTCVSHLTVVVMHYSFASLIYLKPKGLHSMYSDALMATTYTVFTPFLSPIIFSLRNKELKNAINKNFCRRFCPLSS
In short: as §1

Measured: odorant receptor agonist call;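 note: active if original authors judged signal statistically different from baseline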

CC1=C(O)C(=O)C(C)O1 (stereo not given)
inactive: OR10G2 (Homo sapiens) | OR10G3 (Homo sapiens) | OR10G4 (Homo sapiens) | OR10G6 (Homo sapiens) | OR10G7 (Homo sapiens) | OR10G8 (Homo sapiens) | OR10G9 (Homo sapiens) | OR10H1 (Homo sapiens) | OR10H2 (Homo sapiens) | OR10H3 (Homo sapiens)
